# The source made the active and inactive calls. The rule behind the calls is not given here.
# System: Bovine viral diarrhea virus 1
# Assay: Antiviral activity against Bovine viral diarrhea virus NADL infected in MDBK cells assessed as protection from virus-induced cytopathogenicity after 3 to 4 days by MTT method
# Assay type: functional, organism-based, Bovine viral diarrhea virus 1-NADL
# Details: Bovine viral diarrhea virus isolates and strains, MDBK
# Summary of the method: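 Cytopathogenicity protection assay. MDBK cells at 3 × 10^4/well, grown overnight to confluence. Infected with BVDV NADL at m.o.i. 0.01 in MEM-E with 0.5% inactivated FBS, 1 mM Na pyruvate and 1% kanamycin. Serial compound dilutions added after 1 h. After 3–4 days at 37 °C, viability read by MTT; EC50 is the concentration giving 50% protection.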
row,Compound,EC50
1,COc1ccc(-c2nc3cc(Cl)c(Cl)cc3[nH]2)c(N)c1,> 6.5 µM
2,O=[N+]([O-])c1ccc(-c2nc3cc(C(F)(F)F)ccc3[nH]2)cc1,> 6 µM
3,O=[N+]([O-])c1ccc(-c2nc3ccccc3[nH]2)c([N+](=O)[O-])c1,> 20 µM
4,Oc1ccc(-c2nc3cc(Cl)c(Cl)cc3[nH]2)cc1,> 11 µM
5,COc1ccc(-c2nc3cc([N+](=O)[O-])ccc3[nH]2)c(OC)c1OC,> 100 µM

# System: not listed separately
# Assay: Cytotoxicity against african green monkey Vero cells
# Assay type: cell-based
# Details: chlorocebus sabaeus
# Summary of the method: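 Vero 76 monolayers exposed to serial compound dilutions, run in parallel on the same 24-well plates as the plaque-reduction assays. CC50 is the concentration reducing viability of mock-infected cells by 50%.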
row,Compound,CC50
1,COc1ccc(-c2nc3cc(Cl)c(Cl)cc3[nH]2)c(N)c1,75 µM
2,O=[N+]([O-])c1ccc(-c2nc3cc(C(F)(F)F)ccc3[nH]2)cc1,45 µM
3,O=[N+]([O-])c1ccc(-c2nc3ccccc3[nH]2)c([N+](=O)[O-])c1,> 100 µM
4,Oc1ccc(-c2nc3cc(Cl)c(Cl)cc3[nH]2)cc1,18 µM
5,COc1ccc(-c2nc3cc([N+](=O)[O-])ccc3[nH]2)c(OC)c1OC,> 100 µM

# System: not listed separately
# Assay: Cytotoxicity against human MT4 cells after 96 hrs by MTT assay
# Assay type: cell-based
# Details: MT4 cells
# Summary of the method: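 Exponentially growing MT-4 cells at 1 × 10^5 cells/mL in RPMI-1640 with 10% FCS, exposed to serial compound dilutions at 37 °C, 5% CO2. Viability by MTT after 96 h; CC50 is the concentration reducing viability of mock-infected cells by 50%.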
row,Compound,CC50 at 96 h
1,COc1ccc(-c2nc3cc(Cl)c(Cl)cc3[nH]2)c(N)c1,3 µM
2,O=[N+]([O-])c1ccc(-c2nc3cc(C(F)(F)F)ccc3[nH]2)cc1,6 µM
3,O=[N+]([O-])c1ccc(-c2nc3ccccc3[nH]2)c([N+](=O)[O-])c1,7 µM
4,Oc1ccc(-c2nc3cc(Cl)c(Cl)cc3[nH]2)cc1,12 µM
5,COc1ccc(-c2nc3cc([N+](=O)[O-])ccc3[nH]2)c(OC)c1OC,> 100 µM

# System: Human alphaherpesvirus 1
# Assay: Antiviral activity against HSV1 KOS infected in african green monkey Vero cells after 3 days by plaque reduction assay
# Assay type: functional, organism-based
# Details: Human alphaherpesvirus 1, KOS, 72 h
# Summary of the method: (§1)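 Plaque reduction assay. Vero 76 cells at 2 × 10^5/well, grown overnight to confluence in D-MEM with 10% FBS. Infected 2 h with 50–100 PFU/well, unadsorbed virus removed. Overlay of D-MEM with 1% inactivated FBS and 0.75% methylcellulose, with or without serial compound dilutions. Incubated at 37 °C for 3 days (HSV-1 KOS, CVB-2 Ohio-1) or 5 days (RSV A2). Fixed and stained with crystal violet in 50% ethanol; plaques counted; EC50 by linear regression.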
row,Compound,EC50
1,COc1ccc(-c2nc3cc(Cl)c(Cl)cc3[nH]2)c(N)c1,> 75 µM
2,O=[N+]([O-])c1ccc(-c2nc3cc(C(F)(F)F)ccc3[nH]2)cc1,> 45 µM
3,O=[N+]([O-])c1ccc(-c2nc3ccccc3[nH]2)c([N+](=O)[O-])c1,25 µM
4,Oc1ccc(-c2nc3cc(Cl)c(Cl)cc3[nH]2)cc1,> 18 µM
5,COc1ccc(-c2nc3cc([N+](=O)[O-])ccc3[nH]2)c(OC)c1OC,> 100 µM

# System: Yellow fever virus
# Assay: Antiviral activity against Yellow fever virus 17D infected in BHK cells assessed as protection from virus-induced cytopathogenicity after 3 to 4 days by MTT method
# Assay type: functional, organism-based
# Details: not given
row,Compound,EC50
1,COc1ccc(-c2nc3cc(Cl)c(Cl)cc3[nH]2)c(N)c1,> 100 µM
2,O=[N+]([O-])c1ccc(-c2nc3cc(C(F)(F)F)ccc3[nH]2)cc1,> 18 µM
3,O=[N+]([O-])c1ccc(-c2nc3ccccc3[nH]2)c([N+](=O)[O-])c1,> 100 µM
4,Oc1ccc(-c2nc3cc(Cl)c(Cl)cc3[nH]2)cc1,> 29 µM
5,COc1ccc(-c2nc3cc([N+](=O)[O-])ccc3[nH]2)c(OC)c1OC,> 100 µM

# System: Vaccinia virus
# Assay: Antiviral activity against Vaccinia virus Elstree-Lister infected in african green monkey Vero cells after 3 days by plaque reduction assay
# Assay type: functional, organism-based
# Details: Orthopoxvirus vaccinia, 72 h
row,Compound,EC50
1,COc1ccc(-c2nc3cc(Cl)c(Cl)cc3[nH]2)c(N)c1,> 75 µM
2,O=[N+]([O-])c1ccc(-c2nc3cc(C(F)(F)F)ccc3[nH]2)cc1,4 µM
3,O=[N+]([O-])c1ccc(-c2nc3ccccc3[nH]2)c([N+](=O)[O-])c1,> 100 µM
4,Oc1ccc(-c2nc3cc(Cl)c(Cl)cc3[nH]2)cc1,> 18 µM
5,COc1ccc(-c2nc3cc([N+](=O)[O-])ccc3[nH]2)c(OC)c1OC,> 100 µM

# System: Respiratory syncytial virus
# Assay: Antiviral activity against RSV A2 infected in african green monkey Vero cells after 5 days by plaque reduction assay
# Assay type: functional, organism-based
# Details: human respiratory syncytial virus, A2, Vero, 120 h
# Summary of the method: as §1
row,Compound,EC50
1,COc1ccc(-c2nc3cc(Cl)c(Cl)cc3[nH]2)c(N)c1,> 75 µM
2,O=[N+]([O-])c1ccc(-c2nc3cc(C(F)(F)F)ccc3[nH]2)cc1,> 45 µM
3,O=[N+]([O-])c1ccc(-c2nc3ccccc3[nH]2)c([N+](=O)[O-])c1,> 100 µM
4,Oc1ccc(-c2nc3cc(Cl)c(Cl)cc3[nH]2)cc1,7 µM
5,COc1ccc(-c2nc3cc([N+](=O)[O-])ccc3[nH]2)c(OC)c1OC,> 100 µM

# System: Vesicular stomatitis virus
# Assay: Antiviral activity against VSV Indiana lab infected in african green monkey Vero cells after 2 days by plaque reduction assay
# Assay type: functional, organism-based
# Details: not given
row,Compound,Activity
1,COc1ccc(-c2nc3cc(Cl)c(Cl)cc3[nH]2)c(N)c1,inactive
2,O=[N+]([O-])c1ccc(-c2nc3cc(C(F)(F)F)ccc3[nH]2)cc1,inactive
3,O=[N+]([O-])c1ccc(-c2nc3ccccc3[nH]2)c([N+](=O)[O-])c1,inactive
4,Oc1ccc(-c2nc3cc(Cl)c(Cl)cc3[nH]2)cc1,inactive
5,COc1ccc(-c2nc3cc([N+](=O)[O-])ccc3[nH]2)c(OC)c1OC,inactive

# System: Poliovirus 1
# Assay: Antiviral activity against Polio virus type1 Sabin strain Chat infected in african green monkey Vero cells after 2 days by plaque reduction assay
# Assay type: functional, organism-based, Human poliovirus 1 strain Sabin
# Details: Enterovirus C, 48 h
row,Compound,EC50
1,COc1ccc(-c2nc3cc(Cl)c(Cl)cc3[nH]2)c(N)c1,> 75 µM
2,O=[N+]([O-])c1ccc(-c2nc3cc(C(F)(F)F)ccc3[nH]2)cc1,> 45 µM
3,O=[N+]([O-])c1ccc(-c2nc3ccccc3[nH]2)c([N+](=O)[O-])c1,> 100 µM
4,Oc1ccc(-c2nc3cc(Cl)c(Cl)cc3[nH]2)cc1,> 18 µM
5,COc1ccc(-c2nc3cc([N+](=O)[O-])ccc3[nH]2)c(OC)c1OC,> 100 µM

# System: Coxsackievirus B2
# Assay: Antiviral activity against Human coxsackievirus B2 Ohio-1 infected in african green monkey Vero cells after 3 days by plaque reduction assay
# Assay type: functional, organism-based, Coxsackievirus B2 (strain Ohio-1)
# Details: Enterovirus B, Vero, 72 h
# Summary of the method: as §1
row,Compound,EC50
1,COc1ccc(-c2nc3cc(Cl)c(Cl)cc3[nH]2)c(N)c1,> 75 µM
2,O=[N+]([O-])c1ccc(-c2nc3cc(C(F)(F)F)ccc3[nH]2)cc1,12 µM
3,O=[N+]([O-])c1ccc(-c2nc3ccccc3[nH]2)c([N+](=O)[O-])c1,40 µM
4,Oc1ccc(-c2nc3cc(Cl)c(Cl)cc3[nH]2)cc1,> 18 µM
5,COc1ccc(-c2nc3cc([N+](=O)[O-])ccc3[nH]2)c(OC)c1OC,> 100 µM

# System: not listed separately
# Assay: Cytotoxicity against MDBK cells after 48 to 96 hrs by MTT assay
# Assay type: cell-based, Bos taurus
# Details: cattle, MDBK cells
# Summary of the method: (§2)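 Cell seeding: MDBK at 6 × 10^5 cells/mL in MEM-E with 10% horse serum and 1 mM Na pyruvate; BHK at 1 × 10^6 cells/mL in MEM-E with 10% FBS. Serial compound dilutions, 37 °C, 5% CO2. Viability of mock-infected cells by MTT after 48–96 h; CC50 is the concentration reducing viability by 50%.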
row,Compound,CC50
1,COc1ccc(-c2nc3cc(Cl)c(Cl)cc3[nH]2)c(N)c1,6.5 µM
2,O=[N+]([O-])c1ccc(-c2nc3cc(C(F)(F)F)ccc3[nH]2)cc1,6 µM
3,O=[N+]([O-])c1ccc(-c2nc3ccccc3[nH]2)c([N+](=O)[O-])c1,20 µM
4,Oc1ccc(-c2nc3cc(Cl)c(Cl)cc3[nH]2)cc1,11 µM
5,COc1ccc(-c2nc3cc([N+](=O)[O-])ccc3[nH]2)c(OC)c1OC,> 100 µM

# System: not listed separately
# Assay: Cytotoxicity against BHK cells after 48 to 96 hrs by MTT assay
# Assay type: cell-based, Mesocricetus auratus
# Details: hamster
# Summary of the method: as §2
row,Compound,CC50
1,COc1ccc(-c2nc3cc(Cl)c(Cl)cc3[nH]2)c(N)c1,> 100 µM
2,O=[N+]([O-])c1ccc(-c2nc3cc(C(F)(F)F)ccc3[nH]2)cc1,18 µM
3,O=[N+]([O-])c1ccc(-c2nc3ccccc3[nH]2)c([N+](=O)[O-])c1,> 100 µM
4,Oc1ccc(-c2nc3cc(Cl)c(Cl)cc3[nH]2)cc1,29 µM
5,COc1ccc(-c2nc3cc([N+](=O)[O-])ccc3[nH]2)c(OC)c1OC,> 100 µM

# System: Human immunodeficiency virus 1
# Assay: Antiviral activity against HIV1 3B infected in human MT4 cells assessed as protection from virus-induced cytopathogenicity after 4 days by MTT method
# Assay type: functional, organism-based
# Details: not given
# Summary of the method: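 MT-4 cells, 1 × 10^4/well in RPMI with or without serial compound dilutions, infected with HIV-1 IIIB, 100 CCID50 (m.o.i. 0.01). Protection from virus-induced cytopathogenicity read by MTT.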
row,Compound,Activity
1,COc1ccc(-c2nc3cc(Cl)c(Cl)cc3[nH]2)c(N)c1,inactive
2,O=[N+]([O-])c1ccc(-c2nc3cc(C(F)(F)F)ccc3[nH]2)cc1,inactive
3,O=[N+]([O-])c1ccc(-c2nc3ccccc3[nH]2)c([N+](=O)[O-])c1,inactive
4,Oc1ccc(-c2nc3cc(Cl)c(Cl)cc3[nH]2)cc1,inactive
5,COc1ccc(-c2nc3cc([N+](=O)[O-])ccc3[nH]2)c(OC)c1OC,inactive

# Source: ChEMBL document CHEMBL1156237, “Antiviral activity of benzimidazole derivatives. II. Antiviral activity of 2-phenylbenzimidazole derivatives” (Bioorg Med Chem, 2010)
